Assay [1] concerns A549. In words: Cytotoxicity against human A549 cells assessed as growth inhibition at 20 uM after 48 hrs by MTT assay. It counts as functional. The following applies: for inhibition of growth at 20 µM: A549, 48 h, read-out: GI. The gist of the method:
(§1)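 Single-concentration screen at 20 µM. Cell growth inhibition read by standard MTT assay after 48 h treatment and expressed as inhibition ratio.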

Assay [2] relates to HeLa. In words: Cytotoxicity against human HeLa cells assessed as growth inhibition at 20 uM after 48 hrs by MTT assay. It is filed as functional. The following applies: for inhibition of growth at 20 µM: read-out: GI. The gist of the method: as §1
A general note: Formazan colour is commonly taken as a measure of viable cells.

Assay [3] deals with MDA-MB-231. The assay is described as follows: Cytotoxicity against human MDA-MB-231 cells assessed as growth inhibition at 20 uM after 48 hrs by MTT assay. The following applies: for inhibition of growth at 20 µM: MDA-MB-231, 48 h, read-out: GI. It is filed as functional. The gist of the method:
as §1

The target of assay [4] is Induced myeloid leukemia cell differentiation protein Mcl-1 (Homo sapiens) (UniProt Q07820). In words: Inhibition of mouse/human MCL1 expressed in Escherichia coli BL21 at 1 uM to 50 uM using FAM-labeled Bid-BH3 as tracer by fluorescence polarization assay. (Fluorescence polarisation rises when a labelled molecule tumbles more slowly, as on binding a larger partner.)
Another assay has as its system HEK-293T. In words: Cytotoxicity against human HEK293T cells assessed as growth inhibition after 48 hrs by MTT assay. It counts as cell-based. The gist of the method:
(§2)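 Dose-response MTT assay, 48 h exposure. Compounds run at multiple concentrations; IC50 taken as the concentration giving 50% growth inhibition. HEK-293T (human embryonic kidney cells transformed with adenovirus 5 DNA and SV40 large T-antigen) served as the normal-cell model.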

Assay [5] has as its system HeLa. The assay is described as follows: Cytotoxicity against human HeLa cells assessed as growth inhibition after 48 hrs by MTT assay. It counts as functional, cell-based. The gist of the method: as §2
Assay [6] relates to A549. The assay is described as follows: Cytotoxicity against human A549 cells assessed as growth inhibition after 48 hrs by MTT assay. It counts as functional, cell-based. To be noted: A549, 48 h. The gist of the method: as §2
For assay [7], the system named is MDA-MB-231. In words: Cytotoxicity against human MDA-MB-231 cells assessed as growth inhibition after 48 hrs by MTT assay. The following applies: MDA-MB-231, 48 h. It counts as functional, cell-based. The gist of the method:
as §2

Calls of active or inactive are those of the source. The rule behind the calls is not given here.

As to `O=C(Cn1cnc2sc3c(c2c1=O)CCC3)N/N=C/c1ccccc1O`, the inhibition of growth at 20 µM in the assay with A549 [1] turned out to be 22%; in the assay on HeLa [2], 23%; in the assay on MDA-MB-231 [3], 36%. Further, the inhibition entry in assay [4] is “inactive”.
Taken in the same sequence, the figures for `O=C(Cn1cnc2scc(-c3ccc(Cl)cc3)c2c1=O)N/N=C/c1ccccc1O` were 48%, 43%, 39% and “inactive”.
Taken in the same sequence, the figures for `O=C(Cn1cnc2scc(-c3ccccc3)c2c1=O)N/N=C/c1ccccc1O` were 26%, 31%, 30% and “inactive”.
With `O=C(Cn1cnc2scc(-c3ccc(Cl)cc3)c2c1=O)N/N=C/c1cccc([N+](=O)[O-])c1`, the “growth inhibition (GI)” value in the assay with A549 [1], with HeLa [2] and in the assay on MDA-MB-231 [3] was “inactive” in each case. The inhibition entry in assay [4] was “inactive”.
As for `O=C(Cn1cnc2sc3c(c2c1=O)CCCC3)N/N=C/c1ccc(C(F)(F)F)cc1`, the inhibition of growth at 20 µM with A549 [1] came out at 23%; in the assay on HeLa [2] it was 34%; in the assay on MDA-MB-231 [3], 30%. In addition, in assay [4], the inhibition entry is “inactive”.
With `O=C(Cn1cnc2scc(-c3ccc4ccccc4c3)c2c1=O)N/N=C/c1cccc([N+](=O)[O-])c1`, the “growth inhibition (GI)” value with A549 [1], in the assay with HeLa [2] and in the assay on MDA-MB-231 [3] was “inactive” throughout. Also, the inhibition entry in assay [4] was “inactive”.
With `N#Cc1ccc(/C=N/NC(=O)Cn2cnc3scc(-c4ccc(Cl)cc4)c3c2=O)cc1`, the “growth inhibition (GI)” value in the assay on A549 [1], in the assay on HeLa [2] and in the assay with MDA-MB-231 [3] was “inactive” each time. Further, the inhibition result in assay [4] is “inactive”.
Consider `Cc1csc2ncn(CC(=O)N/N=C/c3ccc(Cl)c([N+](=O)[O-])c3)c(=O)c12`, for which the inhibition of growth at 20 µM was 13% in the assay with A549 [1], 18% in the assay with HeLa [2] and 13% with MDA-MB-231 [3]. Also, in assay [4], the inhibition result was “inactive”.
In the case of `O=C(Cn1cnc2sc3c(c2c1=O)CCCCC3)N/N=C/c1ccc(Cl)c(F)c1`, the figures for the inhibition of growth at 20 µM with A549 [1], with HeLa [2] and with MDA-MB-231 [3] were 43%, 50% and 28%, respectively. Also, in assay [4], the inhibition entry was “inactive”.
For the compound `O=C(Cn1cnc2scc(-c3ccc4ccccc4c3)c2c1=O)N/N=C/c1ccccc1O`, the inhibition of growth at 20 µM in the assay with A549 [1] came to 44%; in the assay on HeLa [2], 22%; in the assay with MDA-MB-231 [3], 36%. Moreover, the inhibition entry in assay [4] was “inactive”.
As to `O=C(Cn1cnc2scc(-c3ccc(Cl)cc3)c2c1=O)N/N=C/c1ccc(Cl)c(F)c1`, the “growth inhibition (GI)” value in the assay with A549 [1], with HeLa [2] and in the assay with MDA-MB-231 [3] was “inactive” in each case. Also, the inhibition entry in assay [4] is “inactive”.
For the compound `O=C(Cn1cnc2sc3c(c2c1=O)CCC3)N/N=C/c1ccc(Cl)c([N+](=O)[O-])c1`, in the assay on A549 [1], the “growth inhibition (GI)” value is “inactive”. Also, the inhibition of growth at 20 µM in the assay with HeLa [2] turned out to be 34%; with MDA-MB-231 [3], 41%. Moreover, the inhibition entry in assay [4] was “inactive”.
For `O=C(Cn1cnc2sc3c(c2c1=O)CCCCC3)N/N=C/c1ccc(O)cc1`, the “growth inhibition (GI)” value in the assay on A549 [1], in the assay with HeLa [2] and in the assay with MDA-MB-231 [3] was “inactive” in each case. The inhibition result in assay [4] was “inactive”.
Turning to `O=C(Cn1cnc2sc3c(c2c1=O)CCCCC3)N/N=C/c1ccccc1O`, the inhibition of growth at 20 µM was found to be 29% with A549 [1], 36% in the assay with HeLa [2] and 40% in the assay with MDA-MB-231 [3]. Also, the inhibition result in assay [4] is “inactive”.
In the same order, the values of `O=C(Cn1cnc2sc3c(c2c1=O)CCC3)N/N=C/c1ccc(O)cc1` are 27%, 29%, 25% and “inactive”.
On to `O=C(Cn1cnc2sc3c(c2c1=O)CCCCC3)N/N=C/c1cccc(O)c1`, for which the “growth inhibition (GI)” value in the assay on A549 [1], in the assay on HeLa [2] and with MDA-MB-231 [3] was “inactive” in each case. Also, the inhibition entry in assay [4] is “inactive”.
Consider `O=C(Cn1cnc2scc(-c3ccccc3)c2c1=O)N/N=C/c1ccc(Cl)c(F)c1`, for which the “growth inhibition (GI)” value in the assay with A549 [1], in the assay on HeLa [2] and in the assay on MDA-MB-231 [3] was “inactive” in each case. Also, in assay [4], the inhibition result is “inactive”.
Take `Cc1cc(-c2csc3ncn(CC(=O)N/N=C/c4ccccc4O)c(=O)c23)ccc1Cl`: the inhibition of growth at 20 µM with A549 [1] was determined as 35%; in the assay with HeLa [2], 33%; in the assay with MDA-MB-231 [3], 37%. The inhibition entry in assay [4] was “inactive”.
Regarding `Cc1csc2ncn(CC(=O)N/N=C/c3ccc(C#N)cc3)c(=O)c12`, the “growth inhibition (GI)” value with A549 [1], in the assay with HeLa [2] and with MDA-MB-231 [3] was “inactive” in each case. Also, in assay [4], the inhibition entry was “inactive”.
As for `O=C(Cn1cnc2scc(-c3ccc(Cl)cc3)c2c1=O)N/N=C/c1ccc(O)c(O)c1`, the “growth inhibition (GI)” value with A549 [1], with HeLa [2] and in the assay with MDA-MB-231 [3] was “inactive” throughout. Moreover, the inhibition result in assay [4] was “inactive”.
Take `N#Cc1ccc(/C=N/NC(=O)Cn2cnc3sc4c(c3c2=O)CCCCC4)cc1`: the inhibition of growth at 20 µM with A549 [1] was found to be 10%; in the assay with HeLa [2] it was 11%; with MDA-MB-231 [3], 14%. In assay [4], the inhibition entry was “inactive”.
`Cc1csc2ncn(CC(=O)N/N=C/c3ccc(Cl)c(F)c3)c(=O)c12`: the “growth inhibition (GI)” value in the assay on A549 [1], with HeLa [2] and in the assay with MDA-MB-231 [3] was “inactive” in each case. Besides, the inhibition result in assay [4] is “inactive”.
Take `N#Cc1ccc(/C=N/NC(=O)Cn2cnc3sc4c(c3c2=O)CCC4)cc1`: the “growth inhibition (GI)” value in the assay with A549 [1], with HeLa [2] and in the assay on MDA-MB-231 [3] was “inactive” in each case. In addition, the inhibition result in assay [4] is “inactive”.
The term IC50 denotes the concentration that gives 50% inhibition. On to `O=C(Cn1cnc2sc3c(c2c1=O)CCCC3)N/N=C/c1ccccc1O`, for which the inhibition of growth at 20 µM in the assay on A549 [1] came to 18%; in the assay with HeLa [2], 34%; in the assay on MDA-MB-231 [3] it was 29%. Besides, the IC50 in the assay with HEK-293T is greater than 50 µM; with HeLa [5], 40 µM; in the assay with A549 [6], greater than 50 µM; in the assay on MDA-MB-231 [7], 16 µM. Besides, the inhibition entry in assay [4] was “inactive”.
Regarding `O=C(Cn1cnc2sc3c(c2c1=O)CCC3)N/N=C/c1ccc(Cl)c(F)c1`, the inhibition of growth at 20 µM in the assay on A549 [1] was 47%; with HeLa [2], 54%; in the assay with MDA-MB-231 [3] it was 29%. Further, the inhibition result in assay [4] is “inactive”.
For the compound `O=C(Cn1cnc2scc(-c3ccc4ccccc4c3)c2c1=O)N/N=C/c1ccc(Cl)c(F)c1`, the “growth inhibition (GI)” value in the assay on A549 [1], in the assay with HeLa [2] and with MDA-MB-231 [3] was “inactive” in each case. The inhibition entry in assay [4] was “inactive”.
Turning to `N#Cc1ccc(/C=N/NC(=O)Cn2cnc3sc4c(c3c2=O)CCCC4)cc1`, the “growth inhibition (GI)” value with A549 [1], in the assay with HeLa [2] and in the assay with MDA-MB-231 [3] was “inactive” in each case. Besides, the inhibition result in assay [4] is “inactive”.
For the compound `N#Cc1ccc(/C=N/NC(=O)Cn2cnc3scc(-c4ccc5ccccc5c4)c3c2=O)cc1`, the “growth inhibition (GI)” value in the assay with A549 [1], with HeLa [2] and with MDA-MB-231 [3] was “inactive” in each case. Also, the inhibition result in assay [4] is “inactive”.
`O=C(Cn1cnc2sc3c(c2c1=O)CCCC3)N/N=C/c1ccc(Cl)c(F)c1`: the inhibition of growth at 20 µM in the assay with A549 [1] is 26%; with HeLa [2] it was 41%; with MDA-MB-231 [3] it was 39%. Also, in assay [4], the inhibition entry was “inactive”.
For the compound `O=C(Cn1cnc2sc3c(c2c1=O)CCCC3)N/N=C/c1ccc(Cl)c([N+](=O)[O-])c1`, the inhibition of growth at 20 µM in the assay with A549 [1] amounted to 10%; with HeLa [2] it was 27%; with MDA-MB-231 [3], 38%. In assay [4], the inhibition result was “inactive”.
In the case of `O=C(Cn1cnc2sc3c(c2c1=O)CCC3)N/N=C/c1cccc(O)c1`, the “growth inhibition (GI)” value with A549 [1], in the assay on HeLa [2] and with MDA-MB-231 [3] was “inactive” each time. Besides, the inhibition entry in assay [4] is “inactive”.
Take `N#Cc1ccc(/C=N/NC(=O)Cn2cnc3scc(-c4ccccc4)c3c2=O)cc1`: the “growth inhibition (GI)” value with A549 [1], in the assay with HeLa [2] and with MDA-MB-231 [3] was “inactive” each time. The inhibition entry in assay [4] is “inactive”.

Source of the values: ChEMBL document CHEMBL1909506, “Synthesis and anti-tumor activities of N'-benzylidene-2-(4-oxothieno[2,3-d]pyrimidin-3(4H)-yl)acetohydrazone derivatives” (Bioorg Med Chem Lett, 2011).
